Assay [1] has as its target T1, Alpha-2A adrenergic receptor (Homo sapiens) (UniProt P08913).
T1 sequence (whole entry): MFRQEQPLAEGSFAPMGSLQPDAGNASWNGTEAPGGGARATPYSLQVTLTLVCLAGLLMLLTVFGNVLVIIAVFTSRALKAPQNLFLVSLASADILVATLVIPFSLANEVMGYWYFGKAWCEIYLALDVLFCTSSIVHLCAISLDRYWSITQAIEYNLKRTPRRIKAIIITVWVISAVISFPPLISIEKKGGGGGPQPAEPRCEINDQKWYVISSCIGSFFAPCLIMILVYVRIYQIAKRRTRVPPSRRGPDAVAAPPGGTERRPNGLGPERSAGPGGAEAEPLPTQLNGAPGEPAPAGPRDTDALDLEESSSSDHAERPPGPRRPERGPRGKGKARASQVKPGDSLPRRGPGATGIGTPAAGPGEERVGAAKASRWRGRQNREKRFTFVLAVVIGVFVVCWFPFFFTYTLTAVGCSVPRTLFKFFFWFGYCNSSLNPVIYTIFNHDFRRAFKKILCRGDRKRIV
The assay is described as follows: Antagonist activity at human alpha2a-AR expressed in CHO cells assessed as inhibition of (-)-noradrenaline-induced acidification rate after 240 mins by cytosensor microphysiometric analysis. The format is cell-based. The essentials:
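Functional assay in CHO cells stably expressing a single human α2-AR subtype (α2A, α2B or α2C), read on a Cytosensor microphysiometer. Outputs are pEC50, intrinsic activity and, for antagonism, pKb. Intrinsic activity is expressed as a fraction of the full agonist (−)-noradrenaline, set at 1. Values are mean ± SEM of 3–5 separate experiments.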

Assay [2] in a line: Reduction in morphine dependence expression in CD1 mouse assessed as inhibition of naloxone-precipitated teeth chattering frequency at 10 mg/kg, ip administered acutely 15 mins prior to naloxone challenge relative to control. The format is functional, organism-based.
For assay [3], the system named is Mus musculus. The experiment in a line: Reduction in morphine dependence acquisition in CD1 mouse assessed as inhibition of naloxone-precipitated forepaw tremor frequency at 5 to 10 mg/kg, ip administered 15 mins prior to each morphine challenge relative to control. The format is functional. An outline of the steps: (§1)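 Mice received i.p. test compound (5 or 10 mg/kg) 15 min before each of repeated morphine injections, with vehicle and morphine-only controls. Withdrawal was then precipitated with naloxone. Jumping frequency and somatic signs (rearing, forepaw tremor, teeth chattering; summed frequency) were scored and compared with the morphine group. Data are mean ± SEM of 6–10 animals.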

Assay [4] can be described thus: Reduction in morphine dependence expression in CD1 mouse assessed as inhibition of naloxone-precipitated forepaw tremor frequency at 5 mg/kg, ip administered acutely 15 mins prior to naloxone challenge relative to control. It counts as functional, organism-based.
Assay [5] has as its target Nischarin (Rattus norvegicus, UniProt Q4G017). The assay is described as follows: Displacement of [125I]-p-iodoclonidine from I1 receptor imidazoline binding site in Sprague-Dawley rat kidney cell membranes after 30 mins by liquid scintillation counting. The essentials:
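Radioligand competition binding with pKi determined by displacement. I1 sites: [125I]-p-iodoclonidine on rat kidney membranes. I2 sites: [3H]-2-BFI on rat brain membranes. α2-ARs: [3H]-RX821002 on rat brain membranes.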
In general terms: Loss of bound radioactivity is the signal in a displacement assay; it reports binding, not function.

Assay [6] relates to Mus musculus. The assay is described as follows: Reduction in morphine dependence acquisition in CD1 mouse assessed as inhibition of naloxone-precipitated jumping at 5 to 10 mg/kg, ip administered 15 mins prior to each morphine challenge relative to control. It counts as functional. An outline of the steps:
as §1

Assay [7] is described as follows: Reduction in morphine dependence expression in CD1 mouse assessed as inhibition of naloxone-precipitated jumping at 10 mg/kg, ip administered acutely 15 mins prior to naloxone challenge relative to control. The format is functional, organism-based.

Sequence of Nischarin (Q4G017 whole entry): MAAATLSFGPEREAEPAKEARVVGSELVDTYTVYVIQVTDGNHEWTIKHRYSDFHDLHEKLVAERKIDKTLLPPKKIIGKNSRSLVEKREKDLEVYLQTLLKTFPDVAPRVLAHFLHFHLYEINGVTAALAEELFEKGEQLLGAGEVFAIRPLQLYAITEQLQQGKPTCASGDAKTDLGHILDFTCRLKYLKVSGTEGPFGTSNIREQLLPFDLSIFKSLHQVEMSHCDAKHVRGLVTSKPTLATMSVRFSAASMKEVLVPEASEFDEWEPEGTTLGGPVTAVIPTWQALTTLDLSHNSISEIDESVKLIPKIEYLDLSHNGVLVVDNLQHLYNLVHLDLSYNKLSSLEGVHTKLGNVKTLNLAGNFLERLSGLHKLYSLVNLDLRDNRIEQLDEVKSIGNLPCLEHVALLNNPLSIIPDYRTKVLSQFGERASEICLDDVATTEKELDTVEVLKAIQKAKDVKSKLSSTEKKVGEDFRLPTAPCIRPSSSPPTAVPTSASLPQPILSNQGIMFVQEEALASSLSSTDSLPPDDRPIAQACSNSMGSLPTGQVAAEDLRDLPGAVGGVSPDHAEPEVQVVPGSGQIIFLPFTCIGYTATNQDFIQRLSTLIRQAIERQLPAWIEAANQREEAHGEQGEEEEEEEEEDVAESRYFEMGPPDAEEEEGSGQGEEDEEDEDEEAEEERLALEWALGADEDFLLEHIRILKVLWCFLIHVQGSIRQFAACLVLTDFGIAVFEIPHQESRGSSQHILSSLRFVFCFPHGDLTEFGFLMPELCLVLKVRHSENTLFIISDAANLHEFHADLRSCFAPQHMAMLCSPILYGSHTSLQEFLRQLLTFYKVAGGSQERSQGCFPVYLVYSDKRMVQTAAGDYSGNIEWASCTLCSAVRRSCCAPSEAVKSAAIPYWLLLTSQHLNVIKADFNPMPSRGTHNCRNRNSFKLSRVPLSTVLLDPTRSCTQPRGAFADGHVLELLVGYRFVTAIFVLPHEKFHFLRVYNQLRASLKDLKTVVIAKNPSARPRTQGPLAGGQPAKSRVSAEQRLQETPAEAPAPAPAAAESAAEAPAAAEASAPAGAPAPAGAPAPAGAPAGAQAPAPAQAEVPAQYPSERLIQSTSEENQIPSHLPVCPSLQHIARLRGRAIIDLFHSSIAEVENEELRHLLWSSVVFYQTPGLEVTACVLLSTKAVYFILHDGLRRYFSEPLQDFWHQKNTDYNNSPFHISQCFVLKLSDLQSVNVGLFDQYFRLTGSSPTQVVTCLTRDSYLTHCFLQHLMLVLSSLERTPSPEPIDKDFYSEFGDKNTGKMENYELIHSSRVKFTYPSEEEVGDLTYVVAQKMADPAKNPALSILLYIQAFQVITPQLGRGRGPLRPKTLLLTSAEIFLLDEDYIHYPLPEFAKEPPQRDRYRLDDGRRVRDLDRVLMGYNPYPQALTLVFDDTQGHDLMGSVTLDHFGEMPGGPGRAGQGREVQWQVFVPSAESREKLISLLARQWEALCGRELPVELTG

As to `Cc1ccccc1NCC1=NCCN1`, the pKb in assay [1] was determined as 7.58. The inhibition in assay [2] came out at 93%; in assay [4], 86%; in assay [7], 98%. In addition, the “inhibition (INH)” value in assay [3] and in assay [6] was 80% in each case. For the same molecule, the Ki in assay [5] was 2 nM.

A word on the pKb: it is the negative decadic logarithm of the Kb, by convention in mol/L. In general, inhibition refers to the drop in the measured response relative to a control, in per cent. For orientation: Ki means the equilibrium dissociation constant of an inhibitor or competing ligand from its target. High values mean weaker binding, low ones tighter binding.
